From ChEMBL document CHEMBL1157314, “Antibacterial, partially acetylated oligorhamnosides from Cleistopholis patens” (2006)
In brackets after ≈: the same amount, converted by molar mass.

What was measured:
Assay type in all cases: functional
[1] = test system: Staphylococcus epidermidis; assay: Antibacterial activity against oxacillin-susceptible Staphylococcus epidermidis isolate 12-1788A isolate after 24 hrs by broth microdilution method
Streptococcus pneumoniae [2] = assay: Antibacterial activity against erythromycin and clindamycin-resistant Streptococcus pneumoniae 4-38B isolate after 24 hrs by broth microdilution method
How it was run: (§1)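 Broth microdilution following NCCLS M7-A6 (2003), with inoculum at the recommended densities. Isolates were placed into panel wells with an autoinoculator and grown in cation-adjusted Mueller-Hinton broth at 35°C in ambient air for overnight to 24 h. Panels were read by eye, and the MIC was taken as no visible growth.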

Streptococcus [3] = assay: Antibacterial activity against levofloxacin-resistant beta-haemolytic sStreptococcus 19-756A isolate after 24 hrs by broth microdilution method; how it was run: as §1
Streptococcus pyogenes = assay: Antibacterial activity against erythromycin-resistant Streptococcus pyogenes 91-8747 isolate after 24 hrs by broth microdilution method; how it was run: as §1
Staphylococcus aureus [4] = assay: Antibacterial activity against methicillin-resistant Staphylococcus aureus ATCC 33591 after 24 hrs by broth microdilution method; settings: ATCC 33591, 24 h; how it was run: as §1
Staphylococcus aureus [5] = assay: Antibacterial activity against methicillin-resistant Staphylococcus aureus 78-13607A after 24 hrs by broth microdilution method; how it was run: as §1
Enterococcus faecalis [6] = assay: Antibacterial activity against linezolid-resistant Enterococcus faecalis 15-5341 isolate after 24 hrs by broth microdilution method; how it was run: as §1
Enterococcus faecium [7] = assay: Antibacterial activity against quinupristin/dalfopristin-resistant Enterococcus faecium 65-1208A isolate after 24 hrs by broth microdilution method; how it was run: as §1
Staphylococcus aureus [8] = assay: Antibacterial activity against mupirocin-resistant Staphylococcus aureus 4-90A isolate after 24 hrs by broth microdilution method; how it was run: as §1
Enterococcus faecium [9] = assay: Antibacterial activity against vancomycin-resistant Enterococcus faecium 103-1232D isolate with vanB phenotype after 24 hrs by broth microdilution method; how it was run: as §1
Streptococcus pneumoniae [10] = assay: Antibacterial activity against multidrug resistant Streptococcus pneumoniae 68-2307B isolate after 24 hrs by broth microdilution method; how it was run: as §1
Streptococcus pneumoniae [11] = assay: Antibacterial activity against erythromycin-resistant and clindamycin-susceptible Streptococcus pneumoniae 35-405B isolate after 24 hrs by broth microdilution method; how it was run: as §1
Staphylococcus aureus [12] = assay: Antibacterial activity against oxacillin-resistant Staphylococcus aureus ATCC 33591 after 24 hrs by broth microdilution method; settings: ATCC 33591, 24 h; how it was run: as §1
Bacillus cereus = assay: Antibacterial activity against Bacillus cereus 24-59A isolate after 24 hrs by broth microdilution method
Enterococcus faecalis [13] = assay: Antibacterial activity against ampicillin and vancomycin-susceptible Enterococcus faecalis ATCC 29212 after 24 hrs by broth microdilution method; settings: ATCC 29212, 24 h; how it was run: as §1
Streptococcus pneumoniae [14] = assay: Antibacterial activity against penicillin-resistant Streptococcus pneumoniae 33-50B isolate after 24 hrs by broth microdilution method; how it was run: as §1
Corynebacterium jeikeium = assay: Antibacterial activity against Corynebacterium jeikeium 15-196A isolate after 24 hrs by broth microdilution method
How it was run: (§2)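 Broth microdilution following NCCLS M7-A6 (2003) inocula; isolates transferred aseptically into panel wells with an autoinoculator; cation-adjusted Mueller-Hinton broth; incubated overnight to 24 h at 35°C in ambient air; panels read by eye, MIC taken as lowest concentration with no visible growth.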

Bacillus sp. [15] = assay: Antibacterial activity against tetracycline-resistant Bacillus sp. 107-1461D isolate after 24 hrs by broth microdilution method; settings: Bacillus sp. (in: firmicutes); how it was run: as §1
Streptococcus [16] = assay: Antibacterial activity against erythromycin and clindamycin-resistant beta-haemolytic sStreptococcus 91-526D isolate after 24 hrs by broth microdilution method; how it was run: as §1
Corynebacterium sp. [17] = assay: Antibacterial activity against doxycyclin-resistant Corynebacterium sp. 105-1513C isolate after 24 hrs by broth microdilution method; how it was run: as §1
Staphylococcus aureus [18] = assay: Antibacterial activity against linezolid-resistant Staphylococcus aureus 106-12591A isolate after 24 hrs by broth microdilution method; how it was run: as §1
Staphylococcus aureus [19] = assay: Antibacterial activity against quinupristin/dalfopristin-resistant Staphylococcus aureus 300-12053A isolate after 24 hrs by broth microdilution method; how it was run: as §1
Streptococcus [20] = assay: Antibacterial activity against erythromycin-resistant and clindamycin-susceptible beta-haemolytic sStreptococcus 109-820D isolate after 24 hrs by broth microdilution method; how it was run: as §1
Staphylococcus aureus [21] = assay: Antibacterial activity against oxacillin-susceptible Staphylococcus aureus ATCC 29213 after 24 hrs by broth microdilution method; settings: ATCC 29213, 24 h; how it was run: as §1
Staphylococcus [22] = assay: Antibacterial activity against mupirocin-resistant coagulase negative Staphylococcus 63-18A isolate after 24 hrs by broth microdilution method; how it was run: as §1
Enterococcus faecalis [23] = assay: Antibacterial activity against gentamycin and streptomycin-resistant Enterococcus faecalis 39-11D isolate after 24 hrs by broth microdilution method; how it was run: as §1
Streptococcus [24] = assay: Antibacterial activity against multidrug-resistant viridans group Streptococcus 58-1602D isolate after 24 hrs by broth microdilution method; how it was run: as §1
Enterococcus faecium [25] = assay: Antibacterial activity against linezolid-resistant Enterococcus faecium 11-4103A isolate after 24 hrs by broth microdilution method; how it was run: as §1
Bacillus sp. [26] = assay: Antibacterial activity against erythromycin-resistant Bacillus sp. 32-2406A isolate after 24 hrs by broth microdilution method; settings: Bacillus sp. (in: firmicutes); how it was run: as §1
Enterococcus faecium [27] = assay: Antibacterial activity against vancomycin-resistant Enterococcus faecium 15-206A isolate with vanA phenotype after 24 hrs by broth microdilution method; how it was run: as §1
Staphylococcus [28] = assay: Antibacterial activity against quinupristin/dalfopristin-resistant coagulase negative Staphylococcus 90-10840A isolate after 24 hrs by broth microdilution method; how it was run: as §1
Enterococcus faecalis [29] = assay: Antibacterial activity against vancomycin-resistant Enterococcus faecalis 48-22D isolate with vanA phenotype after 24 hrs by broth microdilution method; how it was run: as §1
Corynebacterium sp. [30] = assay: Antibacterial activity against streptomycin-resistant Corynebacterium sp. 61-5454A isolate after 24 hrs by broth microdilution method; how it was run: as §1
Streptococcus [31] = assay: Antibacterial activity against linezolid-resistant viridans group Streptococcus 27-2832A isolate after 24 hrs by broth microdilution method; how it was run: as §1
Streptococcus [32] = assay: Antibacterial activity against mupirocin-resistant viridans group sStreptococcus 32-2395A isolate after 24 hrs by broth microdilution method; how it was run: as §1
Streptococcus mitis = assay: Antibacterial activity against penicillin-resistant Streptococcus mitis 61-2900C isolate after 24 hrs by broth microdilution method; how it was run: as §1
Streptococcus pneumoniae [33] = assay: Antibacterial activity against penicillin-intermediate resistant Streptococcus pneumoniae ATCC 49619 after 24 hrs by broth microdilution method; settings: ATCC 49619, 24 h; how it was run: as §1
Streptococcus pneumoniae [34] = assay: Antibacterial activity against levofloxacin-resistant Streptococcus pneumoniae 2-2784A isolate after 24 hrs by broth microdilution method; how it was run: as §1
Bacillus sp. [35] = assay: Antibacterial activity against trimethoprim/sulfamethaxazole-resistant Bacillus sp. 67-1057A isolate after 24 hrs by broth microdilution method; settings: Bacillus sp. (in: firmicutes); how it was run: as §1
Corynebacterium sp. [36] = assay: Antibacterial activity against rifampin-resistant Corynebacterium sp. 58-9161A isolate after 24 hrs by broth microdilution method; how it was run: as §1
Escherichia coli = assay: Antibacterial activity against sEscherichia coli ATCC 25922 after 24 hrs by broth microdilution method; settings: ATCC 25922, 24 h; how it was run: as §2
Enterococcus faecalis [37] = assay: Antibacterial activity against vancomycin-resistant Enterococcus faecalis 82-876D with vanB phenotype isolate after 24 hrs by broth microdilution method; how it was run: as §1
Streptococcus [38] = assay: Antibacterial activity against levafloxacin-resistant viridans group Streptococcus 107-6380A isolate after 24 hrs by broth microdilution method; how it was run: as §1
[39] = test system: Staphylococcus haemolyticus; assay: Antibacterial activity against oxacillin-resistant Staphylococcus haemolyticus 107-1240C isolate after 24 hrs by broth microdilution method; how it was run: as §1
Enterococcus faecium [40] = assay: Antibacterial activity against ampicillin and vancomycin-resistant Enterococcus faecium 24-45A isolate after 24 hrs by broth microdilution method; how it was run: as §1
Staphylococcus [41] = assay: Antibacterial activity against coagulase negative linezolid-resistant Staphylococcus 82-1645A isolate after 24 hrs by broth microdilution method; how it was run: as §1
Pseudomonas aeruginosa = assay: Antibacterial activity against sPseudomonas aeruginosa ATCC 27853 after 24 hrs by broth microdilution method; settings: ATCC 27853, 24 h; how it was run: as §2

## CCCCCCCCCCCCO[C@@H]1O[C@@H](C)[C@H](O[C@@H]2O[C@@H](C)[C@H](OC(C)=O)[C@@H](O[C@@H]3O[C@@H](C)[C@H](OC(C)=O)[C@@H](O)[C@H]3OC(C)=O)[C@H]2O)[C@@H](O)[C@H]1O
[1]
  MIC: 4 µg/mL (≈ 5.33 µM)
Streptococcus pneumoniae [2]
  MIC: 4 µg/mL (≈ 5.33 µM)
Streptococcus [3]
  MIC: 4 µg/mL (≈ 5.33 µM)
Streptococcus pyogenes
  MIC: 8 µg/mL (≈ 10.7 µM)
Staphylococcus aureus [4]
  MIC: 8 µg/mL (≈ 10.7 µM)
Staphylococcus aureus [5]
  MIC: 8 µg/mL (≈ 10.7 µM)
Enterococcus faecalis [6]
  MIC: 2 µg/mL (≈ 2.66 µM)
Enterococcus faecium [7]
  MIC: 2 µg/mL (≈ 2.66 µM)
Staphylococcus aureus [8]
  MIC: 2 µg/mL (≈ 2.66 µM)
Enterococcus faecium [9]
  MIC: 2 µg/mL (≈ 2.66 µM)
Streptococcus pneumoniae [10]
  MIC: 4 µg/mL (≈ 5.33 µM)
Streptococcus pneumoniae [11]
  MIC: 4 µg/mL (≈ 5.33 µM)
Staphylococcus aureus [12]
  MIC: 2 µg/mL (≈ 2.66 µM)
Bacillus cereus
  MIC: 2 µg/mL (≈ 2.66 µM)
Enterococcus faecalis [13]
  MIC: 4 µg/mL (≈ 5.33 µM)
Streptococcus pneumoniae [14]
  MIC: 8 µg/mL (≈ 10.7 µM)
Corynebacterium jeikeium
  MIC: > 32 µg/mL
Bacillus sp. [15]
  MIC: 2 µg/mL (≈ 2.66 µM)
Streptococcus [16]
  MIC: 4 µg/mL (≈ 5.33 µM)
Corynebacterium sp. [17]
  MIC: 8 µg/mL (≈ 10.7 µM)
Staphylococcus aureus [18]
  MIC: 2 µg/mL (≈ 2.66 µM)
Staphylococcus aureus [19]
  MIC: 2 µg/mL (≈ 2.66 µM)
Streptococcus [20]
  MIC: 4 µg/mL (≈ 5.33 µM)
Staphylococcus aureus [21]
  MIC: 2 µg/mL (≈ 2.66 µM)
Staphylococcus [22]
  MIC: 2 µg/mL (≈ 2.66 µM)
Enterococcus faecalis [23]
  MIC: 2 µg/mL (≈ 2.66 µM)
Streptococcus [24]
  MIC: 4 µg/mL (≈ 5.33 µM)
Enterococcus faecium [25]
  MIC: 2 µg/mL (≈ 2.66 µM)
Bacillus sp. [26]
  MIC: 2 µg/mL (≈ 2.66 µM)
Enterococcus faecium [27]
  MIC: 2 µg/mL (≈ 2.66 µM)
Staphylococcus [28]
  MIC: 2 µg/mL (≈ 2.66 µM)
Enterococcus faecalis [29]
  MIC: 2 µg/mL (≈ 2.66 µM)
Corynebacterium sp. [30]
  MIC: 8 µg/mL (≈ 10.7 µM)
Streptococcus [31]
  MIC: 4 µg/mL (≈ 5.33 µM)
Streptococcus [32]
  MIC: 4 µg/mL (≈ 5.33 µM)
Streptococcus mitis
  MIC: 8 µg/mL (≈ 10.7 µM)
Streptococcus pneumoniae [33]
  MIC: 8 µg/mL (≈ 10.7 µM)
Streptococcus pneumoniae [34]
  MIC: 4 µg/mL (≈ 5.33 µM)
Bacillus sp. [35]
  MIC: 2 µg/mL (≈ 2.66 µM)
Corynebacterium sp. [36]
  MIC: 8 µg/mL (≈ 10.7 µM)
Escherichia coli
  MIC: > 32 µg/mL
Enterococcus faecalis [37]
  MIC: 2 µg/mL (≈ 2.66 µM)
Streptococcus [38]
  MIC: 4 µg/mL (≈ 5.33 µM)
[39]
  MIC: 4 µg/mL (≈ 5.33 µM)
Enterococcus faecium [40]
  MIC: 2 µg/mL (≈ 2.66 µM)
Staphylococcus [41]
  MIC: 2 µg/mL (≈ 2.66 µM)
Pseudomonas aeruginosa
  MIC: > 32 µg/mL
